The results in this text go back to ChEMBL document CHEMBL1151201, “Tolaasins A--E, five new lipodepsipeptides produced by Pseudomonas tolaasii” (2004).

Bounds are passed on as bounds.

The test system of one test is Rhizoctonia solani. The test can be described thus: Antifungal activity against Rhizoctonia solani 1583 after 24 to 48 hrs by soft agar procedure. It is filed as functional. The method in brief:
(§1)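 Tolaasin stock solutions in distilled water were serially diluted 1:1 and applied as drops onto soft-agar lawns of the test organism. The endpoint recorded was the last dilution that still inhibited growth in the area where the drop was applied.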

Another test concerns Rhodotorula mucilaginosa. The test can be described thus: Antifungal activity against Rhodotorula pilimanae ATCC 26423 after 24 to 48 hrs by soft agar procedure. It is filed as functional. A digest of the protocol:
as §1

For another test, the system named is Priestia megaterium. Nature of the test: Antibacterial activity against Bacillus megaterium ITM 100 after 24 to 48 hrs by soft agar procedure. It counts as functional. A digest of the protocol: as §1
Another test has as its system Rhodococcus fascians. Nature of the test: Antibacterial activity against Rhodococcus fascians NCPPB3067 after 24 to 48 hrs by soft agar procedure. It counts as functional, Rhodococcoides fascians. A digest of the protocol:
as §1

In the next test the test system is Escherichia coli. Nature of the test: Antibacterial activity against Escherichia coli K-12 ITM103 after 24 to 48 hrs by soft agar procedure. It is filed as functional. The method in brief:
as §1

For test [1], the system named is Pectobacterium carotovorum. Nature of the test: Antibacterial activity against Erwinia carotovora subsp. carotovora ICMP 5702 after 24 to 48 hrs by soft agar procedure. It counts as functional, Pectobacterium carotovorum subsp. carotovorum. The method in brief:
as §1

On to `C/C=C(\NC(=O)[C@H](NC(=O)[C@H](CC(C)C)NC(=O)[C@@H](CCC(N)=O)NC(=O)[C@@H](NC(=O)[C@H](NC(=O)[C@@H](CC(C)C)NC(=O)[C@@H](CO)NC(=O)[C@H](NC(=O)[C@H](CC(C)C)NC(=O)[C@H](CO)NC(=O)[C@H]1CCCN1C(=O)/C(=C/C)NC(=O)CC(O)CCCCC)C(C)C)C(C)C)C(C)C)C(C)C)C(=O)N[C@H]1C(=O)N[C@@H](CC(C)C)C(=O)NCC(=O)N[C@H](CCN)C(=O)N[C@@H](CCCCN)C(=O)O[C@@H]1C` (some centres not stated) [TOLAASIN E], for which the MIC was 5.12 µg in the test on Rhizoctonia solani; over 5.12 µg against Rhodotorula mucilaginosa; 2.56 µg in the test with Priestia megaterium; 2.56 µg against Rhodococcus fascians; over 5.12 µg in the test with Escherichia coli; over 5.12 µg in test [1].
`C/C=C(\NC(=O)[C@H](NC(=O)[C@H](CC(C)C)NC(=O)[C@@H](CCC(N)=O)NC(=O)[C@@H](NC(=O)[C@H](NC(=O)[C@@H](CC(C)C)NC(=O)[C@@H](CO)NC(=O)[C@H](NC(=O)[C@H](CC(C)C)NC(=O)[C@H](CO)NC(=O)[C@H]1CCCN1C(=O)/C(=C/C)NC(=O)CC(O)CCCCC)C(C)C)C(C)C)C(C)C)C(C)C)C(=O)N[C@H]1C(=O)N[C@@H](C(C)C)C(=O)N[C@@H](CCO)C(=O)N[C@H](CCN)C(=O)N[C@@H](CCCCN)C(=O)O[C@@H]1C` (some centres not stated) [TOLAASIN B]: the MIC in the test with Rhizoctonia solani was 2.56 µg; with Rhodotorula mucilaginosa it was over 5.12 µg; in the test on Priestia megaterium, 2.56 µg; with Rhodococcus fascians it was 1.28 µg; against Escherichia coli, over 5.12 µg; in test [1] it was over 5.12 µg.
With `C/C=C(\NC(=O)[C@H](NC(=O)[C@H](CC(C)C)NC(=O)[C@@H](CCC(N)=O)NC(=O)[C@@H](NC(=O)[C@H](NC(=O)[C@@H](CC(C)C)NC(=O)[C@@H](CO)NC(=O)[C@H](NC(=O)[C@H](CC(C)C)NC(=O)[C@H](CO)NC(=O)[C@H]1CCCN1C(=O)/C(=C/C)NC(=O)CC(O)CCCCC)C(C)C)C(C)C)C(C)C)C(C)C)C(=O)N[C@H]1C(=O)N[C@@H]([C@@H](C)CC)C(=O)NCC(=O)N[C@H](CCN)C(=O)N[C@@H](CCCCN)C(=O)O[C@@H]1C` (some centres not stated) [TOLAASIN II], the MIC against Rhizoctonia solani is 0.64 µg; against Rhodotorula mucilaginosa, 5.12 µg; in the test with Priestia megaterium, 0.64 µg; with Rhodococcus fascians, 0.64 µg; against Escherichia coli it was over 5.12 µg; in test [1], over 5.12 µg.
On to `C/C=C(\NC(=O)[C@H](NC(=O)[C@H](CC(C)C)NC(=O)[C@@H](CCC(N)=O)NC(=O)[C@@H](NC(=O)[C@H](NC(=O)[C@@H](CC(C)C)NC(=O)[C@@H](CO)NC(=O)[C@H](NC(=O)[C@H](CC(C)C)NC(=O)[C@H](CO)NC(=O)[C@H]1CCCN1C(=O)/C(=C/C)NC(=O)CC(O)CCCCC)C(C)C)C(C)C)C(C)C)C(C)C)C(=O)N[C@H]1C(=O)N[C@@H]([C@@H](C)CC)C(=O)N[C@@H](CCO)C(=O)N[C@H](CCN)C(=O)N[C@@H](CCCCN)C(=O)O[C@@H]1C` (some centres not stated) [TOLAASIN I], for which the MIC in the test with Rhizoctonia solani was 0.32 µg; in the test on Rhodotorula mucilaginosa it was 2.56 µg; in the test on Priestia megaterium, 0.32 µg; against Rhodococcus fascians, 0.32 µg; in the test with Escherichia coli it was over 5.12 µg; in test [1], over 5.12 µg.
As to `C/C=C(\NC(=O)[C@H](NC(=O)[C@H](CC(C)C)NC(=O)[C@@H](CCC(N)=O)NC(=O)[C@@H](NC(=O)[C@H](NC(=O)[C@@H](CC(C)C)NC(=O)[C@@H](CO)NC(=O)[C@H](NC(=O)[C@H](CC(C)C)NC(=O)[C@H](CO)NC(=O)[C@H]1CCCN1C(=O)/C(=C/C)NC(=O)CC(O)CCCCC)C(C)C)C(C)C)C(C)C)C(C)C)C(=O)N[C@H]1C(=O)N[C@@H](CC(C)C)C(=O)N[C@@H](CCO)C(=O)N[C@H](CCN)C(=O)N[C@@H](CCCCN)C(=O)O[C@@H]1C` (some centres not stated) [TOLAASIN D], the MIC with Rhizoctonia solani is 0.16 µg; in the test with Rhodotorula mucilaginosa it was 2.56 µg; in the test with Priestia megaterium, 0.16 µg; with Rhodococcus fascians, 0.16 µg; against Escherichia coli, over 5.12 µg; in test [1], over 5.12 µg.
With `C/C=C(\NC(=O)[C@H](NC(=O)[C@H](CC(C)C)NC(=O)[C@@H](CCC(N)=O)NC(=O)[C@@H](NC(=O)[C@H](NC(=O)[C@@H](CC(C)C)NC(=O)[C@@H](CO)NC(=O)[C@H](NC(=O)[C@H](CC(C)C)NC(=O)[C@H](CO)NC(=O)[C@H]1CCCN1C(=O)/C(=C/C)NC(=O)CC(O)CCCCC)C(C)C)C(C)C)C(C)C)C(C)C)C(=O)N[C@@H](C(=O)N[C@H](C(=O)N[C@@H](CCO)C(=O)N[C@H](CCN)C(=O)N[C@@H](CCCCN)C(=O)O)[C@@H](C)CC)[C@@H](C)O` (some centres not stated) [TOLAASIN C], the MIC was 5.12 µg against Rhizoctonia solani; over 5.12 µg with Rhodotorula mucilaginosa; over 5.12 µg in the test on Priestia megaterium; over 5.12 µg against Rhodococcus fascians; over 5.12 µg with Escherichia coli; over 5.12 µg in test [1].
As to `C/C=C(\NC(=O)[C@H](NC(=O)[C@H](CC(C)C)NC(=O)[C@@H](CCC(N)=O)NC(=O)[C@@H](NC(=O)[C@H](NC(=O)[C@@H](CC(C)C)NC(=O)[C@@H](CO)NC(=O)[C@H](NC(=O)[C@H](CC(C)C)NC(=O)[C@H](CO)NC(=O)[C@H]1CCCN1C(=O)/C(=C/C)NC(=O)CCCC(=O)O)C(C)C)C(C)C)C(C)C)C(C)C)C(=O)N[C@H]1C(=O)N[C@@H]([C@@H](C)CC)C(=O)N[C@@H](CCO)C(=O)N[C@H](CCN)C(=O)N[C@@H](CCCCN)C(=O)O[C@@H]1C` [TOLAASIN A], the MIC was 1.28 µg against Rhizoctonia solani; 5.12 µg in the test with Rhodotorula mucilaginosa; 1.28 µg in the test on Priestia megaterium; 1.28 µg against Rhodococcus fascians; over 5.12 µg against Escherichia coli; over 5.12 µg in test [1].
